Calls of active or inactive are those of the source. The calls are words filed in the database; no cut-off is given here.

This passage reports Ki, Ks and NA results from ChEMBL document CHEMBL1134543, “A rational approach to the design of selective substrates and potent nontransportable inhibitors of the excitatory amino acid transporter EAAC1 (EAAT3). new glutamate and aspartate analogues as potential neuroprotective agents” (J Med Chem, 2001).

In experiment [1] the target is Glutamate receptor ionotropic, kainate. Kind of experiment: Binding affinity towards Ionotropic glutamate receptor kainate by displacement of [3H]-kainic acid radioligand. Format: protein-complex assay. In general terms: Loss of bound radioactivity is the signal in a displacement assay; it reports binding, not function.
Experiment [2] has as its target T1, Excitatory amino acid transporter 3 (Rattus norvegicus) (UniProt P51907).
T1 sequence (whole entry): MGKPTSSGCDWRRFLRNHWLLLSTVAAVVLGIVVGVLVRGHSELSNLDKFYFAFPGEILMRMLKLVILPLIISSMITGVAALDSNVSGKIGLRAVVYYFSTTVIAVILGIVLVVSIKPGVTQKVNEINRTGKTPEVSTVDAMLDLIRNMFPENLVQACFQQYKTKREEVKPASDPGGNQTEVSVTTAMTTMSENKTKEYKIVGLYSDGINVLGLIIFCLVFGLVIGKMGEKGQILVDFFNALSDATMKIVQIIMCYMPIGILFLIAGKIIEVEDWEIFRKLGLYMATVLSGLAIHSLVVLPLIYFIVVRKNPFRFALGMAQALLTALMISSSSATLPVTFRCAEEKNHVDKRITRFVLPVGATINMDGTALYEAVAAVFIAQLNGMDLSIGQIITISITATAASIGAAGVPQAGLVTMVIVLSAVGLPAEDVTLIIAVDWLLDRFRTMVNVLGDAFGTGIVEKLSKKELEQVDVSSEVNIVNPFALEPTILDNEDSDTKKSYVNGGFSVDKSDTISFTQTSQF
Nature of the experiment: Steady state transport rate by EAAC1 (EAAT3) in mammalian cells. Type of experiment: cell-based. Put shortly: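 Whole-cell currents from EAAC1-expressing mammalian cells (intracellular SCN-, Vm 0 mV, pH 7.4, 22 °C). Steady-state KS is taken from concentration dependence. Imax ratio is the current at saturating test compound relative to the current at saturating (1 mM) L-glutamate.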

Experiment [3] addresses T2, Glutamate receptor ionotropic, AMPA (Rattus norvegicus, UniProt P19490+P19491+P19492+P19493). Nature of the experiment: Binding affinity towards AMPA receptor by displacement of [3H]AMPA radioligand. Type of experiment: protein-complex assay.
Another experiment addresses Glutamate NMDA receptor. Kind of experiment: Binding affinity towards NMDA receptor by displacement of [3H]CGP-39653 radioligand. Format: protein-complex assay.
The target of experiment [4] is Glutamate receptor ionotropic, kainate (Rattus norvegicus) (UniProt P22756+Q01812+P42260+P42264+Q63273). Kind of experiment: Binding affinity towards Ionotropic glutamate receptor kainate by displacement of [3H]-kainic acid radioligand; Not active. Type of experiment: protein-complex assay.
Experiment [5] deals with T3, Excitatory amino acid transporter 3 (Rattus norvegicus, UniProt P51907).
T3 sequence (P51907 whole entry): T1 sequence (whole entry)
Nature of the experiment: Inhibitory activity against EAAC1 (EAAT3) in presence of 20 uM L-glutamic acid in mammalian cells. Type of experiment: cell-based.

The target in experiment [6] is T3, Excitatory amino acid transporter 3. Nature of the experiment: Inhibitory activity against EAAC1 (EAAT3) in absence of L-glutamic acid in mammalian cells. Format: cell-based.
Experiment [7] concerns the target Glutamate receptor ionotropic, AMPA (Rattus norvegicus) (UniProt P19491+P19492+P19493+P19490). Nature of the experiment: Binding affinity towards AMPA receptor by displacement of [3H]-AMPA radioligand; Not active. Type of experiment: protein-complex assay.
In experiment [8] the target is Glutamate NMDA receptor (Rattus norvegicus) (UniProt P35439+Q00959+Q00960+Q00961+Q62645+Q8VHN2+Q9R1M7). Nature of the experiment: Binding affinity towards NMDA receptor by displacement of [3H]CGP-39653 radioligand; Not active. Format: protein-complex assay.
In experiment [9] the target is T2, Glutamate receptor ionotropic, AMPA. Nature of the experiment: Binding affinity towards AMPA receptor by displacement of [3H]AMPA radioligand. Format: protein-complex assay.
Experiment [10] addresses T3, Excitatory amino acid transporter 3. Kind of experiment: Inhibitory activity against EAAC1 (EAAT3) in presence of 20 uM L-glutamic acid.
The target is the same in experiment [11]. Kind of experiment: Inhibitory activity against EAAC1 (EAAT3) in absence of L-glutamic acid.

The term Ki denotes the dissociation constant of the complex between target and ligand, obtained from inhibition or displacement. As for `N[C@@H](CCC1=N[C@H](C(=O)O)CO1)C(=O)O`, the Ki stood at 14 µM in experiment [1], 103 µM in experiment [3] and 9 µM on Glutamate NMDA receptor. In [2], this compound gave a Ks of 730 µM.

`N[C@@H](CCC(=O)O)C(=O)O`: the Ks in experiment [2] was determined as 5.1 µM.

In the case of `O=C(O)[C@H]1N=C(c2ccccc2)O[C@@H]1C(=O)O`, the NA entry in experiment [4], in experiment [7] and in experiment [8] was “inactive” each time. Further, the Ki in experiment [5] turned out to be 42 µM; in experiment [6], 14 µM.

As for `N[C@@H](CCc1nc(C(=O)O)co1)C(=O)O`, the Ki in experiment [9] came to 41 µM; in experiment [1] it was 8 µM; at Glutamate NMDA receptor it was 3 µM. The same compound had a Ks in experiment [2] of 100 µM.

With `N[C@@H](CC1=N[C@H](C(=O)O)CO1)C(=O)O`, the NA entry in experiment [4], in [7] and in [8] was “inactive” each time. In experiment [2], this compound came in with a Ks of 31 µM.

Consider `O=C(O)c1nc(-c2ccccc2)oc1C(=O)O`, for which the NA entry in experiment [4], in experiment [7] and in [8] was “inactive” in each case. Besides, the Ki in [10] is 530 µM; in experiment [11] it was 75 µM.
